G6PDH CS = L. mesenteroides G6PDH inhibitors, counter-screen for G6PDH-coupled screening assays, biochemical, Leuconostoc mesenteroides enzyme. Purified L. mesenteroides G6PDH, diaphorase/resazurin coupled fluorescence, 45 min. AID 1020, 2008. inhibition, % at 5 µM. 200,000 tested, 0.12% active; in the data active = inhibition above about 50%
Diaph inh CS = diaphorase inhibitors and chemical oxidizers, primary screen, counter-screen for diaphorase-coupled primary assays, biochemical, uHTS, resorufin fluorescence; diaphorase resazurin-to-resorufin fluorescence, NADH, 16 min; bacterial (C. kluyveri) enzyme, not human; inhibition, % at 20 µM; 190,000 tested, 0.69% active;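 active = primary screen inhibition at 20 µM above a set limit, cut at about 50% in these data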;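 also: plate controls were DMSO with full reaction for no effect and wells lacking NADH for full effect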
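System: Diaphorase enzyme from Clostridium kluyveri | Amount: Enzyme working solution with 0.14 U/mL diaphorase | Benchmarks: No-NADH positive control and DMSO neutral control | Signal: Fluorescence of resorufin formed from resazurin, Ex 544/Em 590 nm | Schedule: 16-min room-temperature incubation before reading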
PfGluPho inh = PfG6PD enzyme inhibitors, primary screen, biochemical, fluorescence intensity, uHTS; inhibition, % at 20 µM; glucose-6-phosphate dehydrogenase-6-phosphogluconolactonase (Plasmodium falciparum 3D7); PfGluPho enzyme, NADPH resazurin-diaphorase fluorescence; 350,000 tested, 0.78% active; AID 504690, 2011;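 active = inhibition reaching at least a set limit at 20 µM in the primary screen, cut at about 59% in these data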;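 also: 0% = DMSO wells with substrate and 100% = DMSO wells lacking glucose-6-phosphate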
HKDC1 inhibitor = HKDC1 hexokinase inhibitors, primary screen, biochemical, fluorescence, uHTS; Q2TB90; recombinant HKDC1, G6PDH/diaphorase resazurin coupled fluorescence; inhibition, % at 20 µM; 340,000 tested, 0.16% active; AID 493160, 2011;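 active = inhibition above about 35% when tested at 20 µM, limit read from the data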;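 also: plate controls were DMSO wells with enzyme for no effect and DMSO wells lacking enzyme for full effect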
Target sequence (Q2TB90 whole entry, looked up): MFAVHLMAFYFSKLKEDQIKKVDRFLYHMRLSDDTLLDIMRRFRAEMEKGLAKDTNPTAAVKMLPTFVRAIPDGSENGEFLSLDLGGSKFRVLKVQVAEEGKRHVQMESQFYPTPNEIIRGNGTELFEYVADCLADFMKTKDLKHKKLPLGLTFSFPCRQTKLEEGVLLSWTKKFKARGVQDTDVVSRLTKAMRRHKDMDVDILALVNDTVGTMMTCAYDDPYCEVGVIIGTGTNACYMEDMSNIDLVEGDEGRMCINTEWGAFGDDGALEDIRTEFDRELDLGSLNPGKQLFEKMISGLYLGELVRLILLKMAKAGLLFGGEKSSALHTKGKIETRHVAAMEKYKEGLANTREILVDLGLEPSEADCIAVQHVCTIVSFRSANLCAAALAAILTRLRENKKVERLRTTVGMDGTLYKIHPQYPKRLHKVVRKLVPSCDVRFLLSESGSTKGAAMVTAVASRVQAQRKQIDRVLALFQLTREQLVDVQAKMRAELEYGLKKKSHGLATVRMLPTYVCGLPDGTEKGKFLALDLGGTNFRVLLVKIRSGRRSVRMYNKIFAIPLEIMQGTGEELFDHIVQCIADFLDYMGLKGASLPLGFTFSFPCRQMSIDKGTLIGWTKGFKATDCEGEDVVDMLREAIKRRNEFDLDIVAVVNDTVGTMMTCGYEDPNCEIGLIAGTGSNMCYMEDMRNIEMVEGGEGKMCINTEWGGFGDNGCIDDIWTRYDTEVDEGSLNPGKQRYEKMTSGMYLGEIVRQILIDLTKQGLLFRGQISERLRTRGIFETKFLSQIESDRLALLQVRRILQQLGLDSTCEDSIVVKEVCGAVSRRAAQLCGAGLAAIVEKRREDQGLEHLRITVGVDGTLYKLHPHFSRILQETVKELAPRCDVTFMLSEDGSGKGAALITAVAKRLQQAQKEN
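Material: recombinant HKDC1 hexokinase; Amount: HKDC1 at 5 µg/mL; Medium: Tris pH 8.0 buffer with MgCl2, Tween-20, BSA, BME; Schedule: 90 min reaction incubation at room temperature, dark; Technique: coupled resazurin fluorescence, excitation 525 nm, emission 613 nm.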
PfG6PD confirm = PfG6PD inhibitors, hit retest, confirmation, biochemical, fluorescence intensity, single concentration | shares compounds with PfGluPho inh | recombinant PfGluPho, NADPH-diaphorase-resazurin fluorescence | inhibition, % at 20 µM | 2,400 tested, 34% active;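 active = inhibition of at least 50% at 20 µM in any single replicate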;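 also: 0% = DMSO with substrate and 100% = DMSO lacking glucose-6-phosphate substrate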
Diaphorase 10uM = diaphorase inhibitors and chemical oxidizers, confirmation, counter-screen for P. falciparum G6PD inhibitor project, biochemical, fluorescence intensity, 10 µM NADPH. shares compounds with PfGluPho inh. diaphorase-coupled resazurin reduction, NADPH 10 uM. inhibition, % at 20 µM. 820 tested, 39% active;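 active = average inhibition reaching 50% or more with the compound at 20 µM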;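 also: resorufin red fluorescence formed as diaphorase reduces resazurin using NADPH; 0% = DMSO with enzyme and 100% = DMSO without enzyme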
Diaph ctr 30uM = diaphorase inhibitors and chemical oxidizers, confirmation, counter-screen for P. falciparum G6PD inhibitor project, biochemical, fluorescence intensity, 30 µM NADPH; shares compounds with PfGluPho inh; Diaphorase/resazurin coupled assay, resorufin fluorescence; inhibition, % at 20 µM; 820 tested, 29% active;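 active = inhibition averaging 50% or more, tested at 20 µM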;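 also: 0% = DMSO with enzyme and 100% = DMSO wells lacking diaphorase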
* hit, by the source's call; nt = not tested or not shown. Compounds with a hit are over-represented: about 1.3% of the library has one in this group of screens.

SMILES	G6PDH CS	Diaph inh CS	PfGluPho inh	HKDC1 inhibitor	PfG6PD confirm	Diaphorase 10uM	Diaph ctr 30uM
CC(=O)Nc1cc(OC(C)=O)c2nonc2c1OC(C)=O	59*	76*	80*	9	53*	18	24
CCOc1ccccc1NC(=S)Nn1cnnc1	nt	nt	62*	-7	30	nt	nt
N=c1oc2cc(O)ccc2cc1C(=O)Nc1ccc(Cl)cc1	nt	nt	1	-8	nt	nt	nt
CC(C)(C)OC(=O)NCCc1onc(-c2cccc([N+](=O)[O-])c2)c1C(=O)O	nt	nt	-8	nt	nt	nt	nt
CCN(CC)C(=O)CSc1nc2ccccc2c(=O)n1-c1cccc(OC)c1	0	9	-9	4	nt	nt	nt
CC(=O)N1CCc2c(sc(NC(=O)c3ccc([N+](=O)[O-])o3)c2C#N)C1	1	26	60*	6	13	nt	nt
COc1cc(S(=O)(=O)N2CCN(C(=O)c3ccco3)CC2)ccc1Cl	nt	nt	-12	-6	nt	nt	nt
Oc1ccc(N2CCN(Cc3ccc(OCCCN4CCCCC4)cc3)CC2)cc1	10	-10	75*	12	18	nt	nt

Screening results deposited in PubChem BioAssay by Sanford-Burnham Center for Chemical Genomics.
